# VLA-4 inh: inhibition in human VLA-4 binding assay, primary screen, VLA-4 allosteric modulator project, MLPCN library, flow cytometry, VLA-4 expressing cells | ligand binding flow cytometry | inhibition, % (about 7 µM as worked out from the volumes in the protocol) | hit rate 0.2% among 330,000; in the data active = inhibition above about 50%
# XBP1 UPR activ: activators of adaptive XBP1 UPR arm, primary screen, cell-based, CHO-XBP1 luciferase reporter, luminescence, uHTS | activation, % at 20 µM | hit rate 0.33% among 330,000 | IRE1-XBP1 UPR activation; percent of tunicamycin response, DMSO as zero;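 active = versus positive control, 20 µM dose yields 30% or more activation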;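 note: 100% = tunicamycin at 10 µg/mL and 0% = DMSO only wells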
#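 Test system: CHO-XBP1 luciferase reporter cells | Buffer or medium: Serum-containing F12 medium, 10% FBS | Schedule: 6 h compound exposure at 37 °C, 5% CO2 | Detection: Steady-Glo luciferase glow luminescence, 10 min after reagent addition | Read-out basis: Activation, % of tunicamycin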
# CHOP UPR activ: activators of apoptotic CHOP UPR arm, primary screen, cell-based, CHO-CHOP luciferase reporter, luminescence, uHTS; UPR activation; percent of tunicamycin response over DMSO baseline; activation, % at 10 µM; hit rate 0.34% among 330,000; AID 449763, 2010;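 active = at 10 µM dose, activation of 40% or more, normalized to positive control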;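 note: 100% = tunicamycin at 10 µg/mL and 0% = DMSO alone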
#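 System: CHO-CHOP luciferase reporter cell line | Buffer or medium: F12 medium containing 10% fetal bovine serum | Doses: One dose, 10 µM in 0.5% DMSO | Times: 6 h compound exposure at 37 °C after overnight seeding | Signal: Luciferase luminescence | Read-out: % activation vs tunicamycin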
# CHOP inhibitor: inhibitors of CHOP promoter induction, primary screen, cell-based, unfolded protein response, luciferase reporter; CHO-K1 CHOP-promoter luciferase, tunicamycin-induced, 15-18 h; inhibition, % at 10 µM; hit rate 3.8% among 220,000;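 active = compounds that reduced the stress-induced luciferase reporter signal by more than about 70% of percent inhibition, limit read from the data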;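 note: 0% = tunicamycin plus vehicle and 100% = wells without tunicamycin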
# Beta2AR agonist: beta2AR agonists driving receptor internalization, primary screen, cell-based, FAP fluorogen, flow cytometry; Am2.2-beta2AR cells; response, % (concentration not given with the values); hit rate 0.43% among 340,000;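 active = response above a set limit, near 3 SD of response in nonfluorescent compounds, cut at about 42% in these data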
# CHOP confirm: retest of CHOP induction inhibitors, confirmation, cell-based. shares compounds with CHOP inhibitor. CHO-CHOP promoter luciferase reporter, tunicamycin-induced, luminescence. inhibition, % at 10 µM. hit rate 45% among 2,100. AID 504437, 2011;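 active = mean of three repeat readings of reporter signal inhibition above a set limit, cut at about 70% in these data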;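 note: 0% = tunicamycin plus vehicle and 100% = wells lacking tunicamycin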
# An asterisk follows results filed as active; x = no result given. Many of the other results were omitted from the sample, so hits are more common in it than they were.
SMILES,VLA-4 inh,XBP1 UPR activ,CHOP UPR activ,CHOP inhibitor,Beta2AR agonist,CHOP confirm
COc1ccc2c3c(cccc13)C(=O)N(O)C2=O,7,x,x,102*,8,108*
CC1CCCN(Cc2c(O)ccc3c(=O)c(-c4nc5ccccc5s4)c(N)oc23)C1 (stereo not drawn),-4,0,3,10,22,x
CCc1ccc2c(COC(=O)c3n[nH]c4ccccc34)cc(=O)oc2c1,-7,1,1,100*,14,18
O=C(CCCOc1ccc(Cl)cc1Cl)N/N=C\C1CCCCC1,12,-1,1,105*,-2,83*
O=C(O)CCCCCN1C(=O)/C(=C/c2cn(-c3ccccc3)nc2-c2cccs2)SC1=S,x,x,x,x,11,x
CCc1nc2sc3ccccc3c(=O)c2c(=O)n1CCOC,9,1,-1,-14,-5,x
CC(C)c1ccccc1NC(=O)Cn1c(/C=C/c2ccccc2)nc2ccccc21,6,32*,12,99*,x,101*
Cc1[nH]nc(N=CC2=C(O)CC(c3ccco3)CC2=O)c1-c1ccc(Cl)cc1 (stereo not drawn),10,7,23,105*,-9,80*
Cc1cc(C(=O)OC(C)C(=O)Nc2cccc(Cl)c2)on1 (stereo not drawn),x,-3,1,x,-4,x
Cc1ccc(N2CC(C(=O)NCCS(=O)(=O)N3CCN(c4ccccc4)CC3)CC2=O)cc1C (stereo not drawn),15,-6,3,x,5,x
CCOc1ccc(NC(=NCc2ccc3c(c2)OCO3)SC2CC(=O)N(c3ccc(OCC)cc3)C2=O)cc1 (stereo not drawn),0,18,12,98*,35,30
NC(=O)NC(=O)COC(=O)CC12CC3CC(CC(C3)C1)C2,-3,2,-1,11,3,x
O=C(COCC(=O)Nc1cccc(C(F)(F)F)c1)Nc1cccc(C(F)(F)F)c1,-4,-1,-2,103*,-2,116*
CC(C)(C)C1C/C(=C/c2ccccn2)C(=O)/C(=C/c2ccccn2)C1 (stereo not drawn),39,-7,-9,109*,85*,137*
Cc1cccc(NC(=O)NCc2ccc3c(c2)cc(C)n3C)c1,-8,-1,2,106*,10,27
Cc1ccc(NC(=O)c2ccc(Cl)cc2Cl)cc1O,8,-1,6,-9,6,x
COc1ccc(C(=O)CNc2ccccc2Br)cc1,7,-1,3,x,-3,x
CCOc1ccc(OCC(=O)Nc2ccc(OC)cc2[N+](=O)[O-])cc1,4,2,1,18,9,x
Cc1cc(NC(=O)CSc2nc3cc4c(cc3c(=O)n2CCc2ccccc2)OCO4)no1,-3,4,4,99*,3,101*
CCOC(=O)c1c(C)[nH]c(C(=O)COC(=O)c2[nH]c(C)c(C(C)=O)c2C)c1C,-20,-2,-2,97*,-6,83*
Cc1oc2ccc(NS(=O)(=O)c3ccc(C(C)(C)C)cc3)cc2c1C(=O)Nc1ccccc1,20,-4,3,107*,-2,45
Cc1nn(CCC#N)c2nc(-c3ccccc3)cc(C(F)(F)F)c12,-6,-1,0,106*,-10,83*
Cc1ccc(-c2cc(-c3ccc(Cl)cc3)c(C#N)c(N)n2)o1,-30,-2,0,98*,-6,5
COc1cccc2sc(Nc3nnc(-c4ccc(F)cc4)o3)nc12,13,3,1,46,9,x
Cc1cc(CN(C)C(=O)c2cc(COc3ccc(C)c(C)c3)on2)on1,17,1,5,x,-15,x
SMILES,VLA-4 inh,XBP1 UPR activ,CHOP UPR activ,CHOP inhibitor,Beta2AR agonist,CHOP confirm
COc1ccc(C(=O)NC(=S)NC(C)(C)C)cc1Br,0,3,2,106*,-3,-16
CCCc1ccc(C(=O)NNC(=O)c2ccc(Br)cc2)cc1,-8,-2,0,99*,-6,42
CCn1c(C)c(Br)c(=O)c(C(=O)OC)c1-c1ccc(Cl)cc1,7,0,0,x,5,x
Cc1ccc(S(=O)(=O)/N=C2/C=C(Sc3ncn[nH]3)C(=O)c3ccccc32)cc1,12,x,x,108*,85*,108*
CC(C)(C)c1cc(-c2nc(N)nc(N)n2)cc(C(C)(C)C)c1,28,-2,1,103*,-4,57
COC(=O)Nc1ccc(S(=O)(=O)Nc2ccc(C)cc2)cc1,x,x,x,14,x,x
CSC(SC)=C(C#N)C(=O)c1ccccc1,14,-8,39,107*,70*,102*
COc1cc(N2C(=O)C=CC2=O)ccc1N1C(=O)C=CC1=O,x,x,x,x,8,x
Cc1ccc(-n2ncc3c(N4CCCC4)ncnc32)c(C)c1,3,-2,4,-23,-6,x
CCN1/C(=C2/SC(=S)N(NC(C)=O)C2=O)Sc2ccccc21,0,1,0,x,4,x
COc1cc(NC(=O)c2cc3cccc(OC)c3o2)cc(C(=O)Nc2cccc(C(F)(F)F)c2)c1,10,1,-2,51,21,x
O=C(OCc1ccccc1)/C(=C(\O)c1ccccc1Br)c1ccc(-c2ccccc2)cn1,-10,-2,2,x,3,x
O=C(NCCc1ccccc1)c1nccc2ccccc12,11,3,7,x,-1,x
CN(C)c1ccc(/C=C2\SC(=O)N(CCc3nnc(N)s3)C2=O)cc1,-16,-8,-9,100*,-11,127*
CC(C)C[C@H](NC(=O)c1[nH]cnc1C(=O)Nc1ccccc1)C(=O)OC(C)(C)C,-11,5,1,106*,12,112*
CC[C@H]1c2[nH]c3ccccc3c2C[C@@H]2C(=O)N(c3ccc(F)cc3)C(=O)N21,-1,0,-1,x,-9,x
CNC(=O)c1c(NC(=O)c2cc(-c3cc(C)c(C)cc3O)n[nH]2)sc2c1CCCC2,13,50*,17,103*,x,-6
Cc1csc(NC(=O)CSc2nnc(NC(=O)COc3ccccc3)s2)n1,15,-1,1,101*,0,1
CCOC(=O)C1C(=O)NC(SCC(=O)OC)=C(C#N)C1c1ccccc1OCC (stereo not drawn),20,-3,-2,27,8,x
COc1cccc(OC)c1C(=O)OCCCOC(=O)c1c(OC)cccc1OC,13,0,-1,x,-3,x
CCc1ccc2c(c1)C1(NN=C(c3cccc4ccccc34)S1)C(=O)N2 (stereo not drawn),8,7,95*,104*,-1,63
